Converted amounts (≈) assume the structure as drawn.
Assays:
Candida parapsilosis = assay: Antifungal activity against Candida parapsilosis ATCC 90018 WTBF-88 by microbroth dilution method; assay type: functional; details: Lodderomyces parapsilosis
Procedure, shortened: (§1)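 CLSI microbroth dilution in RPMI 1640 with L-glutamine. MIC values are geometric means of three independent assays.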

Cryptococcus neoformans = assay: Antifungal activity against Cryptococcus neoformans Cn18 (Serotype C) WTBF-106 by microbroth dilution method; assay type: functional
Procedure, shortened: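 Microbroth dilution per the CLSI protocol, run in Sabouraud Dextrose Broth in place of RPMI. MIC values are geometric means of three independent assays.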

[1] = Metabolic stability in liver microsomes (unknown origin); assay type: ADME
Pichia kudriavzevii = assay: Antifungal activity against Candida krusei WTBF-51 by microbroth dilution method; assay type: functional
Nakaseomyces glabratus = assay: Antifungal activity against Candida glabrata ATCC 90030 WTBF-86 by microbroth dilution method; assay type: functional; procedure, shortened: as §1
HeLa = assay: Cytotoxicity against human HeLa cells assessed as cell viability after 72 hrs by MTS assay; assay type: cell-based
Candida albicans = assay: Antifungal activity against Candida albicans WTBF-50 by microbroth dilution method; assay type: functional; procedure, shortened: as §1

SMILES	MIC (Candida parapsilosis) [µg/mL]	MIC (Cryptococcus neoformans) [µg/mL]	Stability [1]	MIC (Pichia kudriavzevii) [µg/mL]	MIC (Nakaseomyces glabratus) [µg/mL]	CC50 (HeLa) [µg/mL]	MIC (Candida albicans) [µg/mL]
O=C(O)C(F)(F)F.c1cc2cc(-c3ccc(-c4cn5ccc(C6=NCCCN6)cc5n4)cc3)[nH]c2cc1C1=NCCCN1	0.5	1	Stable	6.35	4	20.9	4
CC(=O)O.c1cc2cc(-c3ccc4oc(C5=NCCCN5)cc4c3)[nH]c2cc1C1=NCCCN1	0.5	1	Stable	4	1	50.5	0.4
CC(=O)O.c1cc2cc(-c3ccc4nc(C5=NCCCN5)cn4c3)[nH]c2cc1C1=NCCCN1	1	6.25	Stable	1.26	0.16	91.9	1
CC(=O)O.c1cc2cc(-c3ccc(-c4ccc5nc(C6=NCCCN6)cn5c4)cc3)[nH]c2cc1C1=NCCCN1	0.5	2	Stable	0.5	0.13	34.6	0.5
CN(C)CCNC(=N)c1ccc2cc(-c3ccc(-c4cc5ccc(C(=N)NCCN(C)C)cc5[nH]4)cc3)[nH]c2c1.O=C(O)C(F)(F)F	0.5	1.97	Stable	1	0.63	5.5	1
Cl.N=C(N)c1ccc2cc(-c3ccc(-c4cc5ccc(C(=N)N)cc5[nH]4)cc3)[nH]c2c1	2	3.13	Stable	2	4	7	16
CC(=O)O.c1cn2cc(-c3ccc(-c4ccc5cc(C6=NCCCN6)[nH]c5c4)cc3)nc2cc1C1=NCCCN1	8	1	Stable	16	32	20.7	16
CC1CN=C(c2ccc3cc(-c4ccc(-c5cc6ccc(C7=NCC(C)CN7)cc6[nH]5)cc4)[nH]c3c2)NC1.O=C(O)C(F)(F)F (stereo not drawn)	0.25	0.25	Stable	0.5	0.13	5.8	0.5
CC1(C)CN=C(c2ccc3cc(-c4ccc(-c5cc6ccc(C7=NCC(C)(C)CN7)cc6[nH]5)cc4)[nH]c3c2)NC1.O=C(O)C(F)(F)F	8	3.13	Stable	4	2	8	4
O=C(O)C(F)(F)F.c1cc2cc(-c3ccc(-c4nc5ccc(C6=NCCCN6)cc5[nH]4)cc3)[nH]c2cc1C1=NCCCN1	0.16	0.5	Stable	1	0.13	14.1	0.4
CC(=O)O.c1cc2cc(-c3ccc(-c4cc5ccc(C6=NCCCN6)cc5o4)cc3)[nH]c2cc1C1=NCCCN1	0.25	0.25	Stable	1	0.16	4.7	0.5
FC1CN=C(c2ccc3cc(-c4ccc(-c5cc6ccc(C7=NCC(F)CN7)cc6[nH]5)cc4)[nH]c3c2)NC1.O=C(O)C(F)(F)F (stereo not drawn)	0.25	0.25	Stable	0.25	0.13	13.9	0.5
CC(=O)O.c1cc2cc(-c3cnc(-c4cc5ccc(C6=NCCCN6)cc5[nH]4)nc3)[nH]c2cc1C1=NCCCN1	0.13	1.24	Stable	0.25	≤ 0.03	25.5	0.31
OC(Cn1cncn1)(Cn1cncn1)c1ccc(F)cc1F [FLUCONAZOLE]	1 (≈ 3.27 µM)	32 (≈ 104 µM)	–	≥ 32	≥ 32	–	≥ 32
Nc1nc(=O)[nH]cc1F [FLUCYTOSINE]	1.25 (≈ 9.68 µM)	≥ 20	–	≥ 20	0.31 (≈ 2.4 µM)	–	1.25 (≈ 9.68 µM)
CC(=O)O.c1cc2cc(-c3cnc(-c4cc5ccc(C6=NCCCN6)cc5o4)cn3)oc2cc1C1=NCCCN1	2	3.13	Stable	20.2	16	> 80	20.2
CC(=O)N1CCN(c2ccc(OCC3COC(Cn4ccnc4)(c4ccc(Cl)cc4Cl)O3)cc2)CC1 (stereo not drawn) [KETOCONAZOLE]	0.06 (≈ 0.113 µM)	32 (≈ 60.2 µM)	–	4 (≈ 7.53 µM)	≥ 32	–	20.2 (≈ 38 µM)

SMILES	MIC (Candida parapsilosis) [µg/mL]	MIC (Cryptococcus neoformans) [µg/mL]	Stability [1]	MIC (Pichia kudriavzevii) [µg/mL]	MIC (Nakaseomyces glabratus) [µg/mL]	CC50 (HeLa) [µg/mL]	MIC (Candida albicans) [µg/mL]
CC(=O)O.c1cc2cc(-c3ccc(-c4cc5ccc(C6=NCCCN6)cc5o4)cn3)[nH]c2cc1C1=NCCCN1	0.13	0.25	Stable	0.5	0.06	15.6	0.5
c1cc2cc(CCCc3cc4ccc(C5=NCCCN5)cc4[nH]3)[nH]c2cc1C1=NCCCN1	32 (≈ 73 µM)	16 (≈ 36.5 µM)	Stable	32 (≈ 73 µM)	12.7 (≈ 29 µM)	80.3 (≈ 183 µM)	22.6 (≈ 51.6 µM)
CC1CNC(c2ccc3cc(-c4ccc(-c5cc6ccc(C7=NC(C)CN7)cc6[nH]5)cc4)[nH]c3c2)=N1.O=C(O)C(F)(F)F (stereo not drawn)	0.4	0.25	Stable	0.79	0.25	66.5	0.79
N=C(NC1CCC(O)CC1)c1ccc2cc(-c3ccc(-c4cc5ccc(C(=N)NC6CCC(O)CC6)cc5[nH]4)cc3)[nH]c2c1.O=C(O)C(F)(F)F (stereo not drawn)	2	2.48	Stable	4	4	29.8	2.52
CC(=O)O.c1cc2cc(-c3ccc4cc(C5=NCCCN5)[nH]c4c3)sc2cc1C1=NCCCN1	2	4	Stable	16	5.04	27.5	3.17
Clc1c(-c2ccc(-c3[nH]c4cc(C5=NCCCN5)ccc4c3Cl)cc2)[nH]c2cc(C3=NCCCN3)ccc12.O=C(O)C(F)(F)F	0.25	0.78	Stable	0.25	0.25	0.65	0.4
CC(=O)O.c1cc2cc(-c3ccc(-c4ccc5nc(C6=NCCCN6)cn5c4)cc3)oc2cc1C1=NCCCN1	0.79	1	Stable	8	1	20.7	4
CC(=O)O.c1cc2cc(-c3ccc(-c4ccn5cc(C6=NCCCN6)nc5c4)cc3)[nH]c2cc1C1=NCCCN1	0.31	0.5	Stable	1	0.13	13.4	0.79
CC(=O)O.c1cc2cc(-c3cnc(-c4cc5ccc(C6=NCCCN6)cc5[nH]4)cn3)[nH]c2cc1C1=NCCCN1	0.2	3.13	Stable	0.5	0.06	42.7	0.5
N=C(NCCN1CCOCC1)c1ccc2cc(-c3ccc(-c4cc5ccc(C(=N)NCCN6CCOCC6)cc5[nH]4)cc3)[nH]c2c1.O=C(O)C(F)(F)F	2	2.48	Stable	2	2	24.9	2.52
O=C(O)C(F)(F)F.c1cc2cc(-c3ccc(-c4cn5cc(C6=NCCCN6)ccc5n4)cc3)[nH]c2cc1C1=NCCCN1	0.25	3.13	Stable	4	0.25	19.7	0.63
O=C(O)C(F)(F)F.OC1CN=C(c2ccc3cc(-c4ccc(-c5cc6ccc(C7=NCC(O)CN7)cc6[nH]5)cc4)[nH]c3c2)NC1 (stereo not drawn)	0.31	0.06	Stable	12.7	0.16	> 80	0.5
O=C(O)C(F)(F)F.c1cc2cc(CCc3cc4ccc(C5=NCCCN5)cc4[nH]3)[nH]c2cc1C1=NCCCN1	2	1	Stable	8	1	24.6	3.17
COCCNC(=N)c1ccc2cc(-c3ccc(-c4cc5ccc(C(=N)NCCOC)cc5[nH]4)cc3)[nH]c2c1.O=C(O)C(F)(F)F	0.79	1.1	Stable	1	0.5	3.5	0.79
CC(=O)O.c1cc2cc(-c3ccc4cc(C5=NCCCN5)oc4c3)[nH]c2cc1C1=NCCCN1	0.5	0.5	Stable	4	0.13	17.1	0.31
c1cc2[nH]c(-c3ccc(-c4cc5ccc(C6=NCCCN6)cc5[nH]4)cc3)cc2cc1C1=NCCCN1	–	3.12 (≈ 6.6 µM)	Stable	19.8 (≈ 41.9 µM)	–	13.6 (≈ 28.8 µM)	7.87 (≈ 16.7 µM)
